# Reference: article PMC10061536 (ACS Omega, 2023)
# Assays:
# α-amylase = experiment: α-Amylase inhibition assay; format: biochemical; conditions: for IC50: read-out: IC50 ± SEM, α-amylase inhibition
# [1] = molecular target: Bovine serum albumin (BSA)-glucose model (Bos taurus, UniProt P02769); experiment: In vitro anti-glycation assay, BSA-glucose model; format: biochemical; conditions: for inhibition at 100 ppm / inhibition at 200 ppm / inhibition at 400 ppm / inhibition at 600 ppm / inhibition at 800 ppm / inhibition at 1000 ppm: read-out: % age antiglycation inhibition
# Bovine serum albumin (BSA)-glucose model, sequence (P02769 25-607): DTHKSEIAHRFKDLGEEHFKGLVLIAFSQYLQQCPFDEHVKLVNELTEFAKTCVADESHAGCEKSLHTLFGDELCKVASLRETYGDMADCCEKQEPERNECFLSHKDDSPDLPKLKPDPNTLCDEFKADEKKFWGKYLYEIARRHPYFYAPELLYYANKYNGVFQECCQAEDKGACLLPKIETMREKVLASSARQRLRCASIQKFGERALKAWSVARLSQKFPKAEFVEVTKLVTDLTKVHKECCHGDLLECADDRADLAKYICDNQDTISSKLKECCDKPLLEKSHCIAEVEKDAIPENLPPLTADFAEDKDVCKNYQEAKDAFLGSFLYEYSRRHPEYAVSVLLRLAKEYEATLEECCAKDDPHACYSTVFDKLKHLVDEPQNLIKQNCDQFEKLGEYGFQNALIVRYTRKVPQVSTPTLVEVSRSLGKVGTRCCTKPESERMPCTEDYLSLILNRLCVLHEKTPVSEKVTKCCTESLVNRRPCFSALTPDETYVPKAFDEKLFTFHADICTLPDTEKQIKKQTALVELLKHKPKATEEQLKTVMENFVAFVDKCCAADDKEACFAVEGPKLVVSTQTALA
# Method in brief: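 Glycation is read by measuring the fluorescence of glycated products on a spectrofluorometer.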
# [2] = DPPH radical scavenging assay; conditions: for IC50: read-out: IC50 (mM ± SEM), DPPH scavenged by 50%
# Method in brief: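 Radical scavenging of DPPH by the test compound, with ascorbic acid as the reference.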
# glycation [3] = conditions: read-out: IC50, antiglycation; cited from earlier work
# glycation [4] = conditions: cited from earlier work
SMILES,% age α-amylase inhibition (α-amylase; 1 μM) [%],% age α-amylase inhibition (α-amylase; 5 μM) [%],% age α-amylase inhibition (α-amylase; 10 μM) [%],IC50 (α-amylase) [µM],inhibition at 100 ppm [1] [%],inhibition at 200 ppm [1] [%],inhibition at 400 ppm [1] [%],inhibition at 600 ppm [1] [%],inhibition at 800 ppm [1] [%],inhibition at 1000 ppm [1] [%],% age antioxidant potential ([2]; 3 mM) [%],% age antioxidant potential ([2]; 6 mM) [%],% age antioxidant potential ([2]; 9 mM) [%],% age antioxidant potential ([2]; 12 mM) [%],% age antioxidant potential ([2]; 15 mM) [%],IC50 [2] [mM],further results
"Fc1ccc(-c2csc(NN=Cc3ccc[nH]3)n2)cc1 [3m, 2-(2-((1H-Pyrrol-2-yl)methylene)hydrazinyl)-4-(4-fluorophenyl)thiazole]",42.76,52.79,63.94,6.66 ± 0.13,76.8,78.8,82.5,84,86.1,88.8,0.00,0.00,0.00,15.13,31.05,,"percentage antioxidant potential ([2]; at tested concentrations, IC50 not calculated): less than 50%"
"Fc1ccc(-c2csc(NN=Cc3cccs3)n2)cc1 [3n, 4-(4-Fluorophenyl)-2-(2-(thiophen-2-ylmethylene)hydrazinyl)thiazole]",51.64,64.48,71.83,5.77 ± 0.05,79.3,81,82.1,83,85.8,87.8,0.00,12.72,30.39,45.47,59.36,13.86 ± 0.04,
"CSc1ccccc1C=NNc1nc(-c2ccc(F)cc2)cs1 [3o, 4-(4-Fluorophenyl)-2-(2-(2-(methylthio)benzylidene)hydrazinyl)thiazole]",33.07,43.03,57.18,7.69 ± 0.18,83.7,84.2,85.5,86.4,88.2,89.5,0.00,7.68,18.22,30.15,53.73,18 ± 0.27,
"N=C(N)NN [amino guanidine, reference compound]",,,,,,,,,,,,,,,,,"% age antiglycation inhibition ([1]; 100 ppm): 85.190%; % age antiglycation inhibition ([1]; 200 ppm): 86.141%; % age antiglycation inhibition ([1]; 400 ppm): 87.143%; % age antiglycation inhibition ([1]; 600 ppm): 88.011%; % age antiglycation inhibition ([1]; 800 ppm): 88.866%; % age antiglycation inhibition ([1]; 1000 ppm): 89.657%; IC50 (glycation [3]): 25.5 ± 0.337 µM; IC50, antiglycation (glycation [4]): 0.394 ± 0.001 mg/mL"
